Compound activity deposited in PubChem BioAssay by Broad Institute.
E-selectin induc: induces E-selectin expression in human endothelial cells; P16581; HUVEC E-selectin immunofluorescence imaging; normalized: neutral wells 0, TNF-alpha wells 100; activation, % at 7.58 µM; 0.37% of 260,000 active; AID 686992;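 active means mean E-selectin-positive cell signal at least 10% of the positive control, reached in at least 60% of replicates, without over 20% cell loss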
Target sequence (P16581 whole entry, looked up): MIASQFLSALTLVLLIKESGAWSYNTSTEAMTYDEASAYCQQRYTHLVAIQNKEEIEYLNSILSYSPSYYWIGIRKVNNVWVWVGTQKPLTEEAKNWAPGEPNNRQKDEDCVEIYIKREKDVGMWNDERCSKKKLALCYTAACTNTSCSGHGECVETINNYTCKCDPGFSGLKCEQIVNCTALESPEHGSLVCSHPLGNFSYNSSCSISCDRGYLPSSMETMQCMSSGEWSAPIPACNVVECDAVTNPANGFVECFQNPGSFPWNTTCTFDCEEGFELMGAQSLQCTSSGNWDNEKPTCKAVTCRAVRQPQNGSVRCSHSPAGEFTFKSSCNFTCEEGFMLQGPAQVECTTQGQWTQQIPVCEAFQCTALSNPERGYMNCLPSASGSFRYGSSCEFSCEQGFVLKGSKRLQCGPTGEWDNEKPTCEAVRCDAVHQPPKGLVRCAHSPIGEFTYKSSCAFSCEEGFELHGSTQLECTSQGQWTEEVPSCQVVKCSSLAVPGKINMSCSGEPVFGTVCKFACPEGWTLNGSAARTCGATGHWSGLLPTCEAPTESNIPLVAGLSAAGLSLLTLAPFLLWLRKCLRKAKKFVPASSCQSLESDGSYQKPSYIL
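System: HUVEC / Compound: single concentration / Signal: immunofluorescence imaging / Read-out: percent E-selectin-positive cells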
Xi reactivation: reactivates the inactive X chromosome in mouse fibroblasts; activation, % at 7.58 µM; AID 743238; 0.055% of 360,000 active; XiGFP mouse fibroblasts, % GFP-positive cells imaging, 3 d; cells co-treated with 5-aza-dC sensitizer; scaled so ellipticine positive control = 100%;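 active means mean normalized replicate activation at least 10% and every replicate at or above 10%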
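material = 68-5-11 XiGFP fibroblast line | medium = DMEM plus 5-aza-dC sensitizer | schedule = 3 days compound exposure | benchmarks = positive control ellipticine, 6 µM final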
Large screens that a line does not name were inactive. Only a selection was taken, and hits are over-represented in it overall.

O=C(CCCCCN1C(=O)c2cccc3cccc(c23)C1=O)NCCCO	none
Cc1cc(C)nc(NC(N)=NCCc2ccccc2)n1	none
N#CC(C#N)=C1C=CC=CN1/C(=C\c1ccco1)C(=O)c1ccc(Cl)cc1	none (no result: E-selectin induc)
Cc1cccc(-c2ccc([C@H]3[C@H]4CN(C(=O)c5cnccn5)CC(=O)N4[C@H]3CO)cc2)c1	none (no result: E-selectin induc)
CN1[C@@H]2Cn3c(ccc(-c4ccccc4)c3=O)[C@H]1[C@@H](C(=O)NCC1CCCCC1)[C@@H]2CO	none
CCNc1nc(NC(C)(C)C)nc(Oc2ccc(=O)n(-c3ccccc3)n2)n1	E-selectin induc 43
Cc1noc(C)c1S(=O)(=O)N(C)C[C@@H]1Oc2ccc(NC(=O)Nc3ccc(F)cc3)cc2CC(=O)N([C@@H](C)CO)C[C@H]1C	none
C[C@H]1CN([C@@H](C)CO)C(=O)c2cc(NS(C)(=O)=O)ccc2O[C@@H]1CN(C)C(=O)Nc1ccccc1	none
Fc1ccc(NC(=S)N2CCN(c3cccc(C(F)(F)F)c3)CC2)cc1	E-selectin induc 148
COc1ccc(S(=O)(=O)N2CCC3(CC2)CN(Cc2ccncc2)[C@H](CO)c2[nH]c4cc(OC)ccc4c23)cc1	none
O=C(COC(=O)/C=C/c1ccc(F)cc1)Nc1ccc(Cl)cn1	none (no result: E-selectin induc)
CCCNC(=O)N[C@H]1CC[C@H](CC(=O)NC2CCCCC2)O[C@H]1CO	none
CC(C)[C@@H]1COCn2nncc2CC[C@H](Cc2ccc(-c3ccccc3)cc2)C(=O)N1	none (no result: E-selectin induc)
O=C(NCCc1ccccc1)c1ccc(S(=O)(=O)N2CCCCC2)cc1	none
O=S(=O)(Nc1cccc2[nH]ncc12)c1cccs1	E-selectin induc 33
C[C@@H]1CN([C@H](C)CO)C(=O)c2cc(NS(C)(=O)=O)ccc2O[C@@H]1CN(C)C(=O)Nc1ccccc1	E-selectin induc 82
Cc1noc(C)c1S(=O)(=O)N(C)C[C@@H]1Oc2ccc(NC(=O)Nc3ccc(F)cc3)cc2CC(=O)N([C@H](C)CO)C[C@H]1C	E-selectin induc 44.6
Cc1nn(C)c(C)c1N1C(=O)c2cccc3c(N)ccc(c23)C1=O	none
C[C@@H]1CN([C@H](C)CO)C(=O)c2cc(NS(=O)(=O)c3ccccc3)ccc2O[C@@H]1CN(C)C(=O)NC1CCCCC1	E-selectin induc 117
CCCCNc1c([N+](=O)[O-])c(=O)n(C)c2ccccc12	E-selectin induc 47.6
CC(=O)N1[C@H](CO)[C@@H](c2ccccc2)C12CN(C(=O)Nc1ccccc1F)C2	none
COc1cc(CCC(=O)OCC(=O)Nc2ccccc2C#N)cc(OC)c1OC	E-selectin induc 458.4
Cc1noc(C)c1S(=O)(=O)N(C)C[C@@H]1Oc2ccc(NS(C)(=O)=O)cc2CC(=O)N([C@@H](C)CO)C[C@H]1C	none
COCC(=O)Nc1ccc2c(c1)C(=O)N(C)[C@@H]1CC[C@@H](CC(=O)NCc3ccc(OC)cc3)O[C@@H]1CO2	none
Cn1cc(C2=C(c3ccc(Cl)cc3Cl)C(=O)NC2=O)c2ccccc21	Xi reactivation 58.5
Cc1cc(C)nc(NC(N)=NC(C)c2ccccc2)n1 (stereo not given)	E-selectin induc 185.3
Cc1cccc(NC(=O)CSc2ncnc3c2oc2ccccc23)c1	none
Cn1c(=O)c([N+](=O)[O-])c(NCCCn2ccnc2)c2ccccc21	E-selectin induc 73.7
O=C1c2oc3ccccc3c(=O)c2C(c2cccc(O)c2)N1CCCN1CCOCC1 (stereo not given)	none
C[C@H]1CC=CC[C@@H](c2ccc3c(c2)OCO3)NC(=O)[C@H](Cc2ccccc2)N(C)C(=O)c2ccccc2O1 (mixture of isomers)	none (no result: E-selectin induc)
O=C(C[C@H]1CC[C@H](NS(=O)(=O)c2ccccc2)[C@H](CO)O1)N1CCN(c2ccccc2)CC1	none
Cc1cccc(-c2ccc([C@@H]3[C@@H](CO)N4C(=O)CN(C(=O)c5cnccn5)C[C@@H]34)cc2)c1	none (no result: E-selectin induc)
COc1cc(CC(=O)OCC(=O)Nc2ccccc2C#N)cc(OC)c1OC	none
C[C@@H]1CN([C@@H](C)CO)C(=O)c2cc(C#CC3(O)CCCC3)cnc2O[C@@H]1CN(C)C(=O)C1CC1	none
COCC(=O)Nc1ccc2c(c1)OC[C@H](C)N(Cc1ccncc1)C[C@H](C)[C@@H](OC)CN(C)C2=O	none
COc1ccc2c3c([nH]c2c1)[C@H](CO)N(C(=O)NC(C)C)CC31CCN(C(=O)c2ccncc2)CC1	none (no result: E-selectin induc)
Cc1noc(C)c1S(=O)(=O)N(C)C[C@H]1Oc2ccc(NC(=O)Nc3ccc(F)cc3)cc2CC(=O)N([C@@H](C)CO)C[C@H]1C	none
O=C(CN1C(=O)c2ccccc2C1=O)NC1(C(=O)O)CCCC1	none
COc1ccc2c3c([nH]c2c1)[C@H](CO)NCC31CN(S(=O)(=O)c2ccccc2)C1	none (no result: E-selectin induc)
N#CC1(NC(=O)CN2C(=O)c3ccccc3C2=O)CCCCC1	E-selectin induc 49.9
C[C@@H]1CN([C@H](C)CO)C(=O)c2cc(NC(=O)CCN3CCOCC3)ccc2O[C@@H]1CN(C)Cc1ccc(C(F)(F)F)cc1	E-selectin induc 178
C[C@H](CO)N1C[C@H](C)[C@H](CN(C)C(=O)NC2CCCCC2)Oc2ccc(NS(=O)(=O)c3ccccc3)cc2C1=O	E-selectin induc 63
CNC[C@@H]1Oc2ccccc2CC(=O)N(C)C[C@H]1C	none (no result: E-selectin induc)
CC(C)[C@H]1CC=CC[C@@H](C)Oc2ccccc2C(=O)N(C)[C@H](C)C(=O)N1 (mixture of isomers)	none (no result: E-selectin induc)
COc1ccc(CN(C)C[C@H]2Oc3ccc(NC(=O)Nc4ccc(F)cc4)cc3CC(=O)N([C@H](C)CO)C[C@H]2C)cc1	none
COc1ccc(CN(C)C[C@H]2Oc3ccc(NC(=O)Nc4ccc(F)cc4)cc3CC(=O)N([C@H](C)CO)C[C@@H]2C)cc1	none
Cc1ccc(S(=O)(=O)N(C)C[C@H]2Oc3ccc(N(C)C)cc3C(=O)N([C@@H](C)CO)C[C@@H]2C)cc1	E-selectin induc 46.6
CC(=O)Nc1cccc2c1O[C@H](CN(C)C(=O)OC(C)(C)C)[C@@H](C)CN(C)C2=O	none (no result: E-selectin induc)
Cc1ccc(S(=O)(=O)Nc2ccc3c(c2)C(=O)N([C@@H](C)CO)C[C@H](C)[C@H](CN(C)C(=O)NC2CCCCC2)O3)cc1	none
COc1ccc2c(n1)Sc1nc3ccccc3nc1N2	Xi reactivation 68
CCc1ccc(-n2c(=S)sc3c(=O)n(-c4ccccc4C)c(SCC(=O)O)nc32)cc1	E-selectin induc 59.8
C[C@@H]1CN(C)C(=O)c2cc(N(C)C)ccc2O[C@@H]1CN(C)C	none (no result: E-selectin induc)
Cc1noc(C)c1S(=O)(=O)N(C)C[C@H]1Oc2ccc(NS(C)(=O)=O)cc2CC(=O)N([C@@H](C)CO)C[C@H]1C	E-selectin induc 27.8
COc1cccc(CN2CC3(CCN(C(C)=O)CC3)c3c(n(C)c4cc(OC)ccc34)[C@@H]2CO)c1	none (no result: E-selectin induc)
Cn1c(=O)c([N+](=O)[O-])c(-n2ccnc2)c2ccccc21	none
Cc1ccc(S(=O)(=O)N(C)C[C@@H]2Oc3ccc(N(C)C)cc3C(=O)N([C@@H](C)CO)C[C@@H]2C)cc1	none
Cn1c(=O)c([N+](=O)[O-])c(NCC(O)c2ccccc2)c2ccccc21 (stereo not given)	none (no result: E-selectin induc)
Cc1ccc(N2C(=O)c3cccc4c(N)ccc(c34)C2=O)c2cccnc12	Xi reactivation 116 (no result: E-selectin induc)
CC1=CN2C(=NC(=O)CC2(C)C(=O)N(CC(=O)NC2CCCC2)Cc2ccccc2)C=C1 (stereo not given)	none
Cc1cc2ccccc2n1CCNC(=O)c1ccc(S(=O)(=O)N2CCCCC2)cc1	E-selectin induc 93
CC(C)Nc1nc(Oc2ccc(=O)n(-c3ccccc3)n2)nc(N(C)C)n1	none
